# Measurements: ChEMBL document CHEMBL5247630, “Rational design of the zonulin inhibitor AT1001 derivatives as potential anti SARS-CoV-2” (Eur J Med Chem, 2022)
# Non-standard residues stand in square brackets, D forms with d. Residues, ends and D or L forms follow the SMILES beside them. *: point of attachment. Hyp = O=C(O)[C@@H]1C[C@@H](O)CN1; Tic = O=C(O)[C@@H]1Cc2ccccc2CN1; Octanoyl = CCCCCCCC(=O)*; Boc = CC(C)(C)OC(=O)*; tBu = CC(C)(C)*
# Key:
# [1] = biological target: T1, Replicase polyprotein 1ab (Severe acute respiratory syndrome coronavirus 2, UniProt P0DTD1); test: Binding affinity to C-terminal His6-tagged recombinant SARS-CoV-2 MPro transfected in Escherichia coli BL21 (DE3) assessed as dissociation constant by Cheng-Prusoff equation analysis
# [2] = biological target: T1, Replicase polyprotein 1ab; test: Inhibition of C-terminal His6-tagged recombinant SARS-CoV-2 MPro transfected in Escherichia coli BL21 (DE3) using Dabcyl-KTSAVLQSGFRKM-E(Edans)-NH2 as substrate preincubated for 15 mins followed by substrate addition measured after 30 mins by FRET assay
# Procedure, shortened: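 Recombinant Mpro (20 nM final) was preincubated 15 min at room temperature with compound.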
# [3] = Cytotoxicity against HELF cells assessed as change in cell morphology; format: toxicity, cell-based; details: human
# [4] = Cytotoxicity against African green monkey Vero cells assessed as change in cell morphology by microscopic analysis; format: toxicity, cell-based; details: chlorocebus sabaeus
# Procedure, shortened: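 Vero CCL81 cells were run in parallel with the antiviral assay in DMEM 2% FCS for 5 days at 37 °C. The value is the minimum concentration causing a microscopically detectable change in cell morphology.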
# [5] = tested on: SARS-CoV-2; test: Antiviral activity against SARS-CoV-2 NVDBB-2220 infected in African green monkey Vero cells assessed as reduction in virus-induced cytopathic effect incubated for 5 days by microscopic analysis; format: functional, organism-based; details: Severe acute respiratory syndrome coronavirus 2, NVDBB-2220, Vero, 120 h
# [6] = tested on: Vero; test: Cytotoxicity against African green monkey Vero cells assessed as reduction in cell growth by Coulter counter analysis; format: toxicity, cell-based; details: chlorocebus sabaeus
# Procedure, shortened: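 Mock-infected Vero CCL81 cultures were treated with the compound dilution series in DMEM 2% FCS for 5 days at 37 °C.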
# [7] = tested on: SARS-CoV-2; test: Antiviral activity against SARS-CoV-2 UC-1074 infected in African green monkey Vero cells assessed as reduction in virus-induced cytopathic effect incubated for 5 days by microscopic analysis; format: functional, organism-based; details: Severe acute respiratory syndrome coronavirus 2, UC-1074, Vero, 120 h
# [8] = tested on: SARS-CoV-2; test: Antiviral activity against SARS-CoV-2 RG2674 infected in African green monkey Vero cells assessed as reduction in virus-induced cytopathic effect incubated for 5 days by microscopic analysis; format: functional, organism-based; details: Severe acute respiratory syndrome coronavirus 2, RG2674, Vero, 120 h
# [9] = biological target: T1, Replicase polyprotein 1ab; test: Binding affinity to C-terminal His6-tagged recombinant SARS-CoV-2 MPro expressed in Escherichia coli BL21 (DE3) assessed as dissociation constant by ITC assay
# Procedure, shortened: (§1)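 E. coli BL21(DE3) Mpro, made untagged by 3C cleavage and SEC, was dialysed into 25 mM Tris-HCl pH 7.6, 20 mM NaCl, 1 mM TCEP. 20–25 µM protein in the cell was titrated with 160–250 µM compound at 28 °C, 0.5% DMSO on both sides, 2.5 µL injections every 180 s. One-site fit with stoichiometry fixed at 1 gave ΔH, ΔS and KD.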
# [10] = tested on: Human alphaherpesvirus 3; test: Antiviral activity against thymidine kinase positive VZV OKA infected in HELF cells assessed as reduction in viral replication; format: functional, organism-based; details: Human alphaherpesvirus 3, OKA
# [11] = tested on: Human betaherpesvirus 5; test: Antiviral activity against HCMV Davis infected in HELF cells assessed as reduction in viral replication; format: functional, organism-based; details: Human betaherpesvirus 5, Davis
# [12] = biological target: Replicase polyprotein 1ab (Severe acute respiratory syndrome coronavirus 2) (UniProt P0DTD1); test: Binding affinity to C-terminal His6-tagged recombinant SARS-CoV-2 MPro expressed in Escherichia coli BL21 (DE3) assessed as change in entropy by ITC assay; procedure, shortened: as §1
# [13] = biological target: Replicase polyprotein 1ab (Severe acute respiratory syndrome coronavirus 2) (UniProt P0DTD1); test: Binding affinity to C-terminal His6-tagged recombinant SARS-CoV-2 MPro expressed in Escherichia coli BL21 (DE3) assessed as change in enthalpy by ITC assay; procedure, shortened: as §1
# [14] = biological target: Replicase polyprotein 1ab (Severe acute respiratory syndrome coronavirus 2) (UniProt P0DTD1); test: Binding affinity to C-terminal His6-tagged recombinant SARS-CoV-2 MPro expressed in Escherichia coli BL21 (DE3) assessed as change in gibbs free energy by ITC assay
# [15] = tested on: Human betaherpesvirus 5; test: Antiviral activity against HCMV AD-169 infected in HELF cells assessed as reduction in viral replication; format: functional, organism-based; details: Human betaherpesvirus 5, AD-169, HELF
# [16] = tested on: Human alphaherpesvirus 3; test: Antiviral activity against thymidine kinase deficient VZV 07-1 infected in HELF cells assessed as reduction in viral replication; format: functional, organism-based; details: Human alphaherpesvirus 3, 07-1, HELF
# [17] = Selectivity index, ratio of EC50 for antiviral activity against SARS-CoV-2 RG2674 infected in African green monkey Vero cells to EC50 for antiviral activity against SARS-CoV-2 UC-1074 infected in African green monkey Vero cells; format: toxicity
# [18] = AUCt/dose in C57BL6 mouse at 25 mg/kg, po; format: ADME, organism-based; details: in vivo
# Procedure, shortened: (§2)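 Male C57BL6 mice, 6–8 weeks, 3 per group, single intranasal dose (0.5 mg/kg at 1.0 mg/mL; 1.25 mg/kg at 2.5 mg/mL) or oral dose (10 mg/kg at 1.0 mg/mL; 25 mg/kg at 2.5 mg/mL). Blood collected at 0.25, 1, 2, 4, 8 and 24 h. Cmax, Tmax and AUCt/dose were taken from plasma concentrations, given with SD.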
# [19] = Tmax in C57BL6 mouse at 1.25 mg/kg, INH; format: ADME, organism-based; details: in vivo, inhaled_or_intranasal; procedure, shortened: as §2
# [20] = Tmax in C57BL6 mouse at 0.5 mg/kg, INH; format: ADME, organism-based; details: in vivo, inhaled_or_intranasal; procedure, shortened: as §2
# [21] = AUCt/dose in C57BL6 mouse at 1.25 mg/kg, INH; format: ADME, organism-based; details: in vivo, inhaled_or_intranasal; procedure, shortened: as §2
# [22] = Tmax in C57BL6 mouse at 25 mg/kg, po; format: ADME, organism-based; details: in vivo; procedure, shortened: as §2
# [23] = Selectivity index, ratio of EC50 for antiviral activity against SARS-CoV-2 RG2674 infected in African green monkey Vero cells to EC50 for antiviral activity against SARS-CoV-2 NVDBB-2220 infected in African green monkey Vero cells; format: toxicity
# [24] = Cmax in C57BL6 mouse at 1.25 mg/kg, INH; format: ADME, organism-based; design: dose 1.25 mg/kg, route inh; details: in vivo, inhaled_or_intranasal; procedure, shortened: as §2
# [25] = Cmax in C57BL6 mouse at 10 mg/kg, po; format: ADME, organism-based; design: dose 10 mg/kg, route po; details: in vivo; procedure, shortened: as §2
# [26] = Cmax in C57BL6 mouse at 0.5 mg/kg, INH measured for 0.25 to 24 hrs; format: ADME, organism-based; design: time lower 0.25 hrs, dose 0.5 mg/kg, time upper 24 hrs, route inh; details: in vivo, inhaled_or_intranasal; procedure, shortened: as §2
# [27] = AUCt/dose in C57BL6 mouse at 0.5 mg/kg, INH measured for 0.25 to 24 hrs; format: ADME, organism-based; details: in vivo, inhaled_or_intranasal, time 0.25-24 hrs; procedure, shortened: as §2
# [28] = Cmax in C57BL6 mouse at 25 mg/kg, po; format: ADME, organism-based; design: dose 25 mg/kg, route po; details: in vivo; procedure, shortened: as §2
# [29] = Tmax in C57BL6 mouse at 10 mg/kg, po; format: ADME, organism-based; details: in vivo; procedure, shortened: as §2
# [30] = AUCt/dose in C57BL6 mouse at 10 mg/kg, po; format: ADME, organism-based; details: in vivo; procedure, shortened: as §2
# [31] = Stability of compound in PBS buffer at pH 7 at 25 to […] degreeC measured for 3 to 24 hrs by HPLC analysis; format: physicochemical; details: time 3-24 hrs
# Procedure, shortened: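 Peptide at 0.3 mg/mL was held in PBS pH 7.0 at 25 °C and 37 °C for 24 h. The peptide peak area was followed by RP-HPLC on C18 with detection at 220 nm, sampled at 3, 6, 8 and 24 h.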
molecule,measurement,setting,value
O=C[C@H](Cc1c[nH]cn1)NC(=O)[C@H](Cc1c[nH]cn1)NC(=O)[C@@H]1Cc2ccccc2CN1 (H-[Tic]-His-His-aldehyde),Kd,[1],18.9 µM
same,IC50,[2],37.8 µM
Nc1nc2c(ncn2COCCO)c(=O)[nH]1 [ACYCLOVIR],MCC,[3],> 444 µM
CCC(CC)COC(=O)[C@H](C)N[P@](=O)(OC[C@H]1O[C@@](C#N)(c2ccc3c(N)ncnn23)[C@H](O)[C@@H]1O)Oc1ccccc1,MCC,[4],80 µM
same,EC50,[5],0.2 µM
same,CC50,[6],70.6 µM
same,EC50,[7],0.89 µM
same,EC50,[8],1.3 µM
CC(=O)NCC(=O)N[C@@H](Cc1ccc(O)cc1)C(=O)N[C@H](C=O)Cc1c[nH]cn1 (Ac-Gly-Tyr-His-aldehyde),Kd,[1],98.9 µM
same,IC50,[2],198 µM
Ac-GGVLVQPG-NH2,EC50,[7],17.6 µM
CC(=O)NCC(=O)N[C@@H](Cc1c[nH]cn1)C(=O)N[C@H](C=O)Cc1c[nH]cn1 (Ac-Gly-His-His-aldehyde),Kd,[1],> 107 µM
same,IC50,[2],> 213 µM
CC(=O)NCC(=O)N[C@@H](Cc1c[nH]cn1)C(=O)N[C@H](C=O)Cc1ccc(O)cc1 (Ac-Gly-His-Tyr-aldehyde),Kd,[1],> 213 µM
same,IC50,[2],> 425 µM
CC(C)(C)OC(=O)NCC(=O)N[C@@H](Cc1ccccc1)C(=O)N[C@H](C=O)Cc1c[nH]cn1 (Boc-Gly-Phe-His-aldehyde),MCC,[4],≥ 100 µM
same,EC50,[5],43.3 µM
same,CC50,[6],> 100 µM
same,Kd,[9],442 nM
same,EC50,[7],50.2 µM
same,EC50,[10],> 100 µM
same,EC50,[8],84.9 µM
same,EC50,[11],> 100 µM
same,MCC,[3],> 100 µM
same,Kd,[1],3.26 µM
same,-TdeltaS,[12],24.2 kJ/mol
same,deltaH,[13],-60.8 kJ/mol
same,IC50,[2],6.49 µM
same,deltaG,[14],-36.7 kJ/mol
same,EC50,[15],> 20 µM
same,EC50,[16],> 100 µM
CCCCCCCC(=O)NCC(=O)N[C@@H](Cc1ccccc1)C(=O)N[C@H](C=O)Cc1c[nH]cn1 (Octanoyl-Gly-Phe-His-aldehyde),Ratio EC50,[17],8
same,MCC,[4],≥ 100 µM
same,AUCt/dose,[18],2 kg·ng·h/mL/mg
same,EC50,[5],5.2 µM
same,CC50,[6],> 100 µM
same,Tmax,[19],15 min
same,Tmax,[20],15 min
same,Kd,[9],425 nM
same,EC50,[7],5 µM
same,EC50,[10],> 100 µM
same,AUCt/dose,[21],150.62 kg·ng·h/mL/mg
same,Tmax,[22],30 min
same,EC50,[8],39.9 µM
same,EC50,[11],> 100 µM
same,MCC,[3],> 100 µM
same,Ratio EC50,[23],8
same,Kd,[1],1.19 µM
same,Cmax,[24],325.95 ng/mL
same,Cmax,[25],22.72 ng/mg
same,Cmax,[26],177.97 ng/mL
same,-TdeltaS,[12],31.8 kJ/mol
same,deltaH,[13],-68.5 kJ/mol
same,AUCt/dose,[27],188.05 kg·ng·h/mL/mg
same,Cmax,[28],33.7 ng/mL
same,IC50,[2],2.37 µM
same,deltaG,[14],-36.8 kJ/mol
same,EC50,[15],> 20 µM
same,Tmax,[29],45 min
same,EC50,[16],> 100 µM
same,AUCt/dose,[30],3.07 kg·ng·h/mL/mg
O=c1[nH]c(=O)n([C@H]2C[C@H](O)[C@@H](CO)O2)cc1/C=C/Br [BRIVUDINE],EC50,[10],0.17 µM
same,MCC,[3],> 300 µM
same,EC50,[16],4.53 µM
CC(=O)NCC(=O)N[C@@H](Cc1ccccc1)C(=O)N[C@H](C=O)Cc1c[nH]cn1 (Ac-Gly-Phe-His-aldehyde),MCC,[4],≥ 100 µM
same,EC50,[5],40.3 µM
same,CC50,[6],> 100 µM
same,Kd,[9],640 nM
same,EC50,[7],66.1 µM
same,EC50,[10],> 100 µM
same,EC50,[8],> 100 µM
same,EC50,[11],> 100 µM
same,MCC,[3],> 100 µM
same,Kd,[1],1.26 µM
same,-TdeltaS,[12],17.4 kJ/mol
same,deltaH,[13],-53.2 kJ/mol
same,IC50,[2],2.51 µM
same,deltaG,[14],-35.7 kJ/mol
same,EC50,[15],> 20 µM
same,EC50,[16],> 100 µM
same,Stability,[31],Stable
Nc1ccn(C[C@@H](CO)OCP(=O)(O)O)c(=O)n1 [CIDOFOVIR],EC50,[11],0.25 µM
same,EC50,[15],1.08 µM
CC(C)C[C@@H](C=O)NC(=O)[C@H](Cc1ccccc1)NC(=O)[C@@H]1Cc2ccccc2CN1 (H-[Tic]-Phe-Leu-aldehyde),Kd,[1],> 213 µM
same,IC50,[2],> 425 µM
CC(C)(C)O[C@H]1CN[C@H](C(=O)N[C@@H](Cc2c[nH]cn2)C(=O)N[C@H](C=O)Cc2c[nH]cn2)C1 (H-[Hyp](tBu)-His-His-aldehyde),Kd,[1],> 85 µM
same,IC50,[2],> 170 µM
